Measurements pooled from the literature.
Each line is one published result; the experiments were not run side by side.
Target: Receptor-interacting serine/threonine-protein kinase 2 (RIPK2, Homo sapiens, UniProt O43353)

CN([C@@H]1CCc2c(CC(=O)O)c3ccccc3n2C1)S(=O)(=O)c1ccc(F)cc1
remaining binding (cell-free assay; competition with immobilised ligand; 1 µM): 92%

O=C(c1ccc(Nc2nccc(-c3cc4ccccc4s3)n2)cc1)N1CCC(N2CCCC2)CC1
remaining binding (binding; competition with immobilised ligand; 1 µM): 79%

O=C(Nc1c[nH]nc1C(=O)NC1CCNCC1)c1cc(F)cc(F)c1
remaining binding (binding; competition with immobilised ligand; 1 µM): 53%

Cc1cc(NC(=O)c2cccc(S(F)(F)(F)(F)F)c2)cc(-n2ccn3nc(-c4cccnc4)cc23)c1
remaining binding (cell-free assay; competition with immobilised ligand; 1 µM): 88.6%

COc1ncc2cc3ccccc3nc2c1C#N
remaining binding (cell-free assay; competition with immobilised ligand; 5 µM): 100%

C[C@H]1CCN(c2nccc(-c3cnn4ncccc34)n2)C1
remaining binding (binding; 1 µM): 95%

O=C(c1ccc(Nc2ncc(Cl)c(-c3cc4ccccc4s3)n2)cc1)N1CCC(N2CCCC2)CC1
remaining binding (binding; competition with immobilised ligand; 1 µM): 98%

O=C1NC(c2ccccn2)Sc2ccccc21 (stereo not shown)
remaining binding (cell-free assay; competition with immobilised ligand; 1 µM): 100%

CCN1CCN(Cc2ccc(C(=O)Nc3ccc(C)c(Oc4ccc5c(c4)CC(=O)N5)c3)cc2C(F)(F)F)CC1
remaining binding (binding; competition with immobilised ligand; 1 µM): 100%

Nc1ncc2c(n1)-c1c([nH]c3ccc(C#CC4CC4)cc13)CCCC2
remaining binding (binding; competition with immobilised ligand; 1 µM): 100%

CN(CCCC(F)(F)F)c1nccc(-c2cnn3ncccc23)n1
remaining binding (binding; 1 µM): 89%

O=C(NCc1ncc(C(F)(F)F)cc1Cl)c1ccc2c(c1)C1(CCS(=O)(=O)CC1)[C@H](C1CC1)N2S(=O)(=O)c1ccc(F)cc1
remaining binding (cell-free assay; competition with immobilised ligand; 1 µM): 100%

O=C(NCCCN1CCOCC1)c1ccc(Nc2nccc(-c3cc4ccccc4s3)n2)cc1
remaining binding (binding; competition with immobilised ligand; 1 µM): 80%

C=CC(=O)N1CCC(C(=O)NCC(=O)N2CCN(c3nc(-c4cnc(N)nc4C(F)F)nc(N4CCOCC4)n3)CC2)CC1
remaining binding (binding; competition with immobilised ligand; 1 µM): 100%

c1cnn2ncc(-c3ccnc(N4CCC45COC5)n3)c2c1
remaining binding (binding; 1 µM): 78%

CC(=O)C1=C(C)N(c2cccc(C(F)(F)F)c2)C(=O)N[C@@H]1c1ccc(C#N)nc1
remaining binding (cell-free assay; competition with immobilised ligand; 1 µM): 98.7%

CC1CCCN1c1nccc(-c2cnn3ncccc23)n1 (stereo not shown)
remaining binding (binding; 1 µM): 89%

FC(F)(F)Oc1cccc(-c2cnc3ccc(-c4ccncc4)nn23)c1
remaining binding (binding; competition with immobilised ligand; 5 µM): 42%

COc1ccnn2ncc(-c3ccnc(N(C)C)n3)c12
remaining binding (binding; 1 µM): 100%

COc1cnc(Nc2cccc(S(N)(=O)=O)c2)nc1N1CCN(c2ccccc2)CC1
remaining binding (binding; competition with immobilised ligand; 1 µM): 100%

CO[C@H]1CC[C@H](CNc2ccc(S(=O)(=O)NC(=O)c3ccc(N4CCN(CC5=C(c6ccc(Cl)cc6)CC(C)(C)CC5)CC4)cc3Oc3cnc4[nH]ccc4c3)cc2[N+](=O)[O-])CC1
remaining binding (cell-free assay; competition with immobilised ligand; 1 µM): 85%

N[C@H]1CCN(c2nccc(-c3cnn4ncccc34)n2)C1
remaining binding (binding; 1 µM): 100%
